In ChEMBL document CHEMBL1921775, “Phenolic glycosides from sugar maple (Acer saccharum) bark” (J Nat Prod, 2011):
≈ marks a conversion by molar mass, not a printed value.

Tests used:
[1] = Cytotoxicity against human CCD-18Co cells after 72 hrs by MTS assay; format: cell-based
Procedure, shortened: (§1)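 Colon cells (Caco-2 adenocarcinoma, nontumorigenic CCD-18Co) in EMEM with 10% FBS, 1% nonessential amino acids, 1% L-glutamine and antibiotics, passages 26–35, 37 °C, 5% CO2. Samples were dissolved in DMSO by sonication and diluted in medium, with final DMSO ≤0.5%. Six-point 4-fold dilution series ran for 72 h. MTS/PMS was read at OD490 after 3 h. IC50 reported as mean ± SD of three experiments.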

HCT-116 = assay: Cytotoxicity against human HCT116 cells after 72 hrs by MTS assay; format: functional, cell-based; conditions: HCT-116, 72 h
Procedure, shortened: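 HCT-116 carcinoma cells in McCoy's 5A with 10% FBS, 1% nonessential amino acids, 2% HEPES and antibiotics, passages 26–35, 37 °C, 5% CO2. Samples were DMSO-solubilized by sonication and diluted in medium, final DMSO ≤0.5%. Cells were exposed for 72 h to six-point 4-fold dilutions. MTS plus phenazine methosulfate ran 3 h, with absorbance at 490 nm versus control wells. IC50 given as mean ± SD, three experiments.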

Caco-2 = assay: Cytotoxicity against human Caco2 cells after 72 hrs by MTS assay; format: functional, cell-based; conditions: Caco-2, 72 h; procedure, shortened: as §1

COC(=O)c1cc(O[C@@H]2O[C@H](CO)[C@@H](O)[C@H](O)[C@H]2O[C@@H]2OC[C@](O)(CO)[C@H]2O)ccc1O [SACCHARUMOSIDE D]
IC50 [1]: < 5 µg/mL | IC50 (HCT-116): < 5 µg/mL | IC50 (Caco-2): < 5 µg/mL

COc1cc(CO)ccc1O[C@@H]1O[C@H](CO)[C@@H](O)[C@H](O)[C@H]1O [VANILLOLOSIDE]
IC50 [1]: < 5 µg/mL | IC50 (HCT-116): < 5 µg/mL | IC50 (Caco-2): < 5 µg/mL

COc1cc(C(=O)OC[C@H]2O[C@@H](Oc3ccc(CO)cc3OC)[C@H](O)[C@@H](O)[C@@H]2O)ccc1O [SACCHARUMOSIDE B]
IC50 [1]: < 5 µg/mL | IC50 (HCT-116): < 5 µg/mL | IC50 (Caco-2): < 5 µg/mL

COc1cc([C@H]2OC[C@H]3[C@@H]2CO[C@@H]3c2cc(OC)c(O[C@@H]3O[C@H](CO)[C@@H](O)[C@H](O)[C@H]3O)c(OC)c2)cc(OC)c1O
IC50 [1]: < 5 µg/mL | IC50 (HCT-116): < 5 µg/mL | IC50 (Caco-2): < 5 µg/mL

COc1cc([C@@H]2c3cc4c(cc3[C@@H](O[C@@H]3O[C@@H]5CO[C@@H](C)O[C@H]5[C@H](O)[C@H]3O)[C@H]3COC(=O)[C@H]23)OCO4)cc(OC)c1O [ETOPOSIDE]
IC50 [1]: 43.6 µg/mL (≈ 74.1 µM) | IC50 (HCT-116): 9.9 µg/mL (≈ 16.8 µM) | IC50 (Caco-2): 9.4 µg/mL (≈ 16 µM)

COc1cc(CO)cc(OC)c1O[C@@H]1O[C@H](CO)[C@@H](O)[C@H](O)[C@H]1O
IC50 [1]: < 5 µg/mL | IC50 (HCT-116): < 5 µg/mL | IC50 (Caco-2): < 5 µg/mL

COc1cc(CO)ccc1O[C@@H]1O[C@H](CO[C@@H]2OC[C@](O)(CO)[C@H]2O)[C@@H](O)[C@H](O)[C@H]1O
IC50 [1]: < 5 µg/mL | IC50 (HCT-116): < 5 µg/mL | IC50 (Caco-2): < 5 µg/mL

COc1cc(O[C@@H]2O[C@H](CO[C@@H]3OC[C@](O)(CO)[C@H]3O)[C@@H](O)[C@H](O)[C@H]2O)cc(OC)c1OC
IC50 [1]: < 5 µg/mL | IC50 (HCT-116): < 5 µg/mL | IC50 (Caco-2): < 5 µg/mL

COc1cc(C(=O)OC[C@H]2O[C@@H](Oc3ccc([C@@H]4Oc5c(OC)cc(CCCO)cc5[C@H]4CO)cc3OC)[C@H](O)[C@@H](O)[C@@H]2O)ccc1O [SACCHARUMOSIDE A]
IC50 [1]: < 5 µg/mL | IC50 (HCT-116): < 5 µg/mL | IC50 (Caco-2): < 5 µg/mL

COc1cc(O[C@@H]2O[C@H](CO)[C@@H](O)[C@H](O)[C@H]2O)cc(OC)c1OC
IC50 [1]: < 5 µg/mL | IC50 (HCT-116): < 5 µg/mL | IC50 (Caco-2): < 5 µg/mL

COC(=O)c1cc(O[C@@H]2O[C@H](CO[C@@H]3OC[C@](O)(CO)[C@H]3O)[C@@H](O)[C@H](O)[C@H]2O)ccc1O [SACCHARUMOSIDE C]
IC50 [1]: < 5 µg/mL | IC50 (HCT-116): < 5 µg/mL | IC50 (Caco-2): < 5 µg/mL

COc1cc([C@@H]2Oc3c(OC)cc(CCCO)cc3[C@H]2CO)ccc1O[C@@H]1O[C@@H](C)[C@H](O)[C@@H](O)[C@H]1O
IC50 [1]: < 5 µg/mL | IC50 (HCT-116): < 5 µg/mL | IC50 (Caco-2): < 5 µg/mL

COc1cc2ccc(=O)oc2cc1O[C@@H]1O[C@H](CO)[C@@H](O)[C@H](O)[C@H]1O [SCOPOLIN]
IC50 [1]: < 5 µg/mL | IC50 (HCT-116): < 5 µg/mL | IC50 (Caco-2): < 5 µg/mL
